ChEMBL document CHEMBL1132203, “Synthesis and biological properties of novel pyridinioalkanoyl thiolesters (PATE) as anti-HIV-1 agents that target the viral nucleocapsid protein zinc fingers” (J Med Chem, 1999)

Key:
[1] = system: Human immunodeficiency virus 1; assay: Effective antiviral concentration against HIV-1 infected CEM-SS cells; assay type: functional, organism-based; conditions: Human immunodeficiency virus 1, CEM-SS
Procedure, shortened: (§1)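 CEM-SS cells infected with HIV-1 RF at MOI 0.01, scored by XTT dye-reduction cytoprotection. EC50 is the concentration giving 50% protection of infected cells. IC50 is the concentration causing 50% cytotoxicity (growth inhibition). High test concentration 316 μM.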

[2] = system: Human immunodeficiency virus 1; assay: Antiviral activity against HIV-1 infected CEM-SS cells was determined in XTT cytoprotection assay; assay type: functional, organism-based; conditions: Human immunodeficiency virus 1, CEM-SS; procedure, shortened: as §1
[3] = system: Human immunodeficiency virus 1; assay: Nucleocapsid p7 protein (NCp7) zinc finger domain reactivity was measured by Trp37 fluorescence assay expressed as the average decrease in relative fluorescence units over 30 min; assay type: functional
Procedure, shortened: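 Recombinant HIV-1 NCp7 (pET3A construct expressed in E. coli BL21); intrinsic fluorescence of Trp37 in the C-terminal zinc finger monitored over 30 min after compound addition. Value is the mean fall in relative fluorescence units per minute across 30 min, taken as a readout of Zn ejection. Dithiane or DIBA-1 served as reference. Where glutathione pretreatment was used, 2 mM compound was held 2 h at 37 °C with 2–8 M excess reduced glutathione, then diluted 40-fold to 50 μM final compound.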

Row | Structure (SMILES) | EC50 [1] [µM] | IC50 [2] [µM] | Activity [3] [RFU min-1]
1 | COc1cnc(NS(=O)(=O)c2ccc(-n3sc4ccccc4c3=O)cc2)nc1 | 17.8 | 57.6 | –
2 | Cc1nnc(NS(=O)(=O)c2ccc(-n3sc4ccccc4c3=O)cc2)s1 | 7.8 | 17.3 | –
3 | O=C(CCCCBr)Sc1ccccc1C(=O)Nc1ccc(S(=O)(=O)c2ccc(NS(=O)(=O)Cc3ccccc3[N+](=O)[O-])cc2)cc1 | – | > 316 | 1.9
4 | Cc1noc(NS(=O)(=O)c2ccc(-n3sc4ccccc4c3=O)cc2)c1C | 12.8 | 39 | –
5 | CC(=O)NS(=O)(=O)c1ccc(-n2sc3ccccc3c2=O)cc1 | 12.6 | 34 | –
6 | CC(=O)NS(=O)(=O)c1ccc(NC(=O)c2ccccc2NC(=O)CCCC[n+]2ccccc2)cc1.[Br-] | – | > 316 | 2.6
7 | COc1cc(NS(=O)(=O)c2ccc(-n3sc4ccccc4c3=O)cc2)nc(OC)n1 | 7.6 | 56.6 | –
8 | NS(=O)(=O)c1ccc(CNC(=O)c2ccccc2SSc2ccccc2C(=O)NCc2ccc(S(N)(=O)=O)cc2)cc1 | 0.33 | 19.4 | 3.3
9 | O=c1c2ccccc2sn1-c1ccc(S(=O)(=O)c2ccc(NS(=O)(=O)Cc3ccccc3[N+](=O)[O-])cc2)cc1 | 3.2 | 59.5 | 2
10 | NS(=O)(=O)c1ccc(CNC(=O)c2ccccc2SC(=O)CCCC[n+]2ccccc2)cc1.[Br-] | 1.1 | 55 | 1.4
11 | CC(=O)NS(=O)(=O)c1ccc(NC(=O)c2ccccc2NC(=O)CCl)cc1 | – | 202 | 0.3
12 | CC(=O)NS(=O)(=O)c1ccc(NC(=O)c2ccccc2NC(=O)CCCl)cc1 | – | > 316 | 2
13 | O=C(Nc1ccc(S(=O)(=O)c2ccc(NS(=O)(=O)Cc3ccccc3[N+](=O)[O-])cc2)cc1)c1ccccc1SSc1ccccc1C(=O)Nc1ccc(S(=O)(=O)c2ccc(NS(=O)(=O)Cc3ccccc3[N+](=O)[O-])cc2)cc1 | 12.3 | > 316 | 1.5
14 | CC(=O)Nc1ccc(S(=O)(=O)Nc2ccc(S(=O)(=O)c3ccc(NC(=O)c4ccccc4SSc4ccccc4C(=O)Nc4ccc(S(=O)(=O)c5ccc(NS(=O)(=O)c6ccc(NC(C)=O)cc6)cc5)cc4)cc3)cc2)cc1 | 1 | 12.7 | 5.9
15 | Cc1cc(NS(=O)(=O)c2ccc(-n3sc4ccccc4c3=O)cc2)nc(C)n1 | 6.5 | 39.7 | –
16 | CC(=O)Nc1ccc(S(=O)(=O)c2ccc(NC(=O)c3ccccc3SC(=O)CCCC[n+]3ccccc3)cc2)cc1.[Br-] | 4.6 | 288 | 1.7
17 | Cc1ccnc(NS(=O)(=O)c2ccc(-n3sc4ccccc4c3=O)cc2)n1 | 8.8 | 57.4 | –
18 | CC(=O)NS(=O)(=O)c1ccc(NC(=O)c2ccccc2SC(=O)CCCl)cc1 | 4.2 | 62 | 9.2
19 | NS(=O)(=O)c1ccc(CCNC(=O)c2ccccc2SSc2ccccc2C(=O)NCCc2ccc(S(N)(=O)=O)cc2)cc1 | 0.41 | 52.8 | 2.7
20 | O=c1c2ccccc2sn1-c1ccc(S(=O)(=O)Nc2ncccn2)cc1 | 6.5 | 50.8 | –
21 | Cc1cc(C)nc(NS(=O)(=O)c2ccc(-n3sc4ccccc4c3=O)cc2)n1 | 6.9 | 17.1 | –
22 | O=c1c2ccccc2sn1-c1ccc(S(=O)(=O)c2ccc([N+](=O)[O-])cc2)cc1 | – | > 316 | 4.1
23 | CC(=O)NS(=O)(=O)c1ccc(NC(=O)c2ccccc2SC(=O)c2ccccc2)cc1 | 2.6 | 45.7 | 2.2
24 | O=C(Nc1ccc(S(=O)(=O)c2ccc(NC(=O)c3ccccc3SSc3ccccc3C(=O)Nc3ccc(S(=O)(=O)c4ccc(NC(=O)c5cc([N+](=O)[O-])cc([N+](=O)[O-])c5)cc4)cc3)cc2)cc1)c1cc([N+](=O)[O-])cc([N+](=O)[O-])c1 | 240 | > 316 | 1.6
25 | NS(=O)(=O)c1ccc(-n2sc3ccccc3c2=O)cc1 | – | 16.2 | –
26 | Cc1cc(NS(=O)(=O)c2ccc(-n3sc4ccccc4c3=O)cc2)no1 | 8.7 | 54.6 | –
27 | CC(=O)NS(=O)(=O)c1ccc(NC(=O)c2ccccc2SC(C)=O)cc1 | 2.8 | 56.7 | 4.2

Further lines, with some results ahead:

Row | EC50 [1] [µM] | Structure (SMILES) | IC50 [2] [µM] | Activity [3] [RFU min-1]
28 | 1.9 | Cc1cc(NS(=O)(=O)c2ccc(NC(=O)c3ccccc3SSc3ccccc3C(=O)Nc3ccc(S(=O)(=O)Nc4cc(C)on4)cc3)cc2)no1 | 27.6 | –
29 | 1.6 | Cc1cc(C)nc(NS(=O)(=O)c2ccc(NC(=O)c3ccccc3SSc3ccccc3C(=O)Nc3ccc(S(=O)(=O)Nc4nc(C)cc(C)n4)cc3)cc2)n1 | 32.2 | –
30 | 1 | O=C(Nc1ccc(S(=O)(=O)Nc2nccs2)cc1)c1ccccc1SSc1ccccc1C(=O)Nc1ccc(S(=O)(=O)Nc2nccs2)cc1 | 18 | –
31 | 9.3 | O=C(NS(=O)(=O)c1ccc(-n2sc3ccccc3c2=O)cc1)c1ccccc1 | 49.5 | –
32 | 7.1 | O=c1c2ccccc2sn1-c1ccc(S(=O)(=O)Nc2ccc(Cl)nn2)cc1 | 19.2 | –
33 | 2.1 | COc1cc(NS(=O)(=O)c2ccc(NC(=O)c3ccccc3SSc3ccccc3C(=O)Nc3ccc(S(=O)(=O)Nc4cc(OC)nc(OC)n4)cc3)cc2)nc(OC)n1 | 52.5 | –
34 | 9.2 | O=c1c2ccccc2sn1-c1ccc(S(=O)(=O)Nc2cnc3ccccc3n2)cc1 | 54.7 | –
35 | 12.2 | O=C(Nc1ccc(S(=O)(=O)c2ccc(NC(=O)c3ccccc3SSc3ccccc3C(=O)Nc3ccc(S(=O)(=O)c4ccc(NC(=O)c5cccs5)cc4)cc3)cc2)cc1)c1cccs1 | 190 | –
36 | 6.2 | NS(=O)(=O)c1ccc(NS(=O)(=O)c2ccc(-n3sc4ccccc4c3=O)cc2)cc1 | 18.1 | –
37 | 3.8 | O=C(NS(=O)(=O)c1ccc(NC(=O)c2ccccc2SSc2ccccc2C(=O)Nc2ccc(S(=O)(=O)NC(=O)c3ccccc3)cc2)cc1)c1ccccc1 | 54.1 | –
38 | 2.5 | Cc1noc(NS(=O)(=O)c2ccc(NC(=O)c3ccccc3SSc3ccccc3C(=O)Nc3ccc(S(=O)(=O)Nc4onc(C)c4C)cc3)cc2)c1C | 44.2 | –
39 | 1.1 | O=C(Nc1ccc(S(=O)(=O)Nc2ccccn2)cc1)c1ccccc1SSc1ccccc1C(=O)Nc1ccc(S(=O)(=O)Nc2ccccn2)cc1 | 17.8 | –
40 | 0.33 | O=C(Nc1ccc(S(=O)(=O)Nc2ccnn2-c2ccccc2)cc1)c1ccccc1SSc1ccccc1C(=O)Nc1ccc(S(=O)(=O)Nc2ccnn2-c2ccccc2)cc1 | 19.5 | –
41 | 2.9 | O=C(Nc1ccc(S(=O)(=O)Nc2ccc(Cl)nn2)cc1)c1ccccc1SSc1ccccc1C(=O)Nc1ccc(S(=O)(=O)Nc2ccc(Cl)nn2)cc1 | 18.3 | –
42 | 1.9 | Cc1cc(NS(=O)(=O)c2ccc(NC(=O)c3ccccc3SSc3ccccc3C(=O)Nc3ccc(S(=O)(=O)Nc4cc(C)nc(C)n4)cc3)cc2)nc(C)n1 | 18.2 | –
43 | 0.72 | O=C(Nc1ccc(S(=O)(=O)Nc2cnc3ccccc3n2)cc1)c1ccccc1SSc1ccccc1C(=O)Nc1ccc(S(=O)(=O)Nc2cnc3ccccc3n2)cc1 | 22.2 | –
44 | 4.2 | COc1ccc(NS(=O)(=O)c2ccc(NC(=O)c3ccccc3SSc3ccccc3C(=O)Nc3ccc(S(=O)(=O)Nc4ccc(OC)nn4)cc3)cc2)nn1 | 53.8 | –
45 | 2.3 | NS(=O)(=O)c1ccc(NS(=O)(=O)c2ccc(NC(=O)c3ccccc3SSc3ccccc3C(=O)Nc3ccc(S(=O)(=O)Nc4ccc(S(N)(=O)=O)cc4)cc3)cc2)cc1 | 43 | –
46 | 2 | O=C(Nc1ccc(S(=O)(=O)Nc2ncccn2)cc1)c1ccccc1SSc1ccccc1C(=O)Nc1ccc(S(=O)(=O)Nc2ncccn2)cc1 | 46.4 | –
47 | 1.6 | COc1cc(NS(=O)(=O)c2ccc(NC(=O)c3ccccc3SSc3ccccc3C(=O)Nc3ccc(S(=O)(=O)Nc4cc(OC)ncn4)cc3)cc2)ncn1 | 46.5 | –
48 | 4.2 | Cc1ccnc(NS(=O)(=O)c2ccc(NC(=O)c3ccccc3SSc3ccccc3C(=O)Nc3ccc(S(=O)(=O)Nc4nccc(C)n4)cc3)cc2)n1 | 56.7 | –
49 | 1.5 | CC(=O)NS(=O)(=O)c1ccc(NC(=O)c2ccccc2SSc2ccccc2C(=O)Nc2ccc(S(=O)(=O)NC(C)=O)cc2)cc1 | > 200 | –
50 | 2.4 | Cc1nc(NS(=O)(=O)c2ccc(NC(=O)c3ccccc3SSc3ccccc3C(=O)Nc3ccc(S(=O)(=O)Nc4nc(C)c(C)o4)cc3)cc2)oc1C | 46.4 | –
51 | 0.85 | NS(=O)(=O)c1ccc(NC(=O)c2ccccc2SSc2ccccc2C(=O)Nc2ccc(S(N)(=O)=O)cc2)cc1 | 217 | –
52 | 3.4 | Cc1nnc(NS(=O)(=O)c2ccc(NC(=O)c3ccccc3SSc3ccccc3C(=O)Nc3ccc(S(=O)(=O)Nc4nnc(C)s4)cc3)cc2)s1 | 18.6 | –
53 | 2.1 | COc1cnc(NS(=O)(=O)c2ccc(NC(=O)c3ccccc3SSc3ccccc3C(=O)Nc3ccc(S(=O)(=O)Nc4ncc(OC)cn4)cc3)cc2)nc1 | 55.5 | –
54 | 111 | N=C(N)NS(=O)(=O)c1ccc(NC(=O)c2ccccc2SSc2ccccc2C(=O)Nc2ccc(S(=O)(=O)N=C(N)N)cc2)cc1 | > 316 | –
55 | 22.6 | COc1ccc(NS(=O)(=O)c2ccc(-n3sc4ccccc4c3=O)cc2)nn1 | 55.3 | –
